# This is a sample that favours compounds with a hit; in the whole collection about 4.6% have one here.
# GPR7 antag: blocks human GPR7 receptor signaling. P48145. GPR7-expressing cells, fluorescence antagonist assay. inhibition, % at 4.4 µM. 1.1% of 290,000 active; in the data active means inhibition above about 16%, passing the limit was not always enough;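 further: cells stimulated with the agonist NPW; 0% = agonist with vehicle and 100% = vehicle without agonist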
# Target sequence (P48145 whole entry, looked up): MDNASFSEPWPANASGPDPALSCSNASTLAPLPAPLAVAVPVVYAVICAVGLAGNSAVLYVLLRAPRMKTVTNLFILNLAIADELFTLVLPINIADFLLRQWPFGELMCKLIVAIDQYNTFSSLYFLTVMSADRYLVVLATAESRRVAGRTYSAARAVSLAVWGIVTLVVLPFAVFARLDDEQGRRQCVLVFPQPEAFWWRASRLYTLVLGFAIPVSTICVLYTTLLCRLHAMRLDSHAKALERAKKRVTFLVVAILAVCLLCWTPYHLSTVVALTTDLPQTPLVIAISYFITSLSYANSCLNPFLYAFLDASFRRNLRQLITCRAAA
# TAAR1 antagonist: human TAAR1 antagonism; Q96RJ0; CHO RD-HGA16 TAAR1, Fluo-8 calcium fluorescence, antagonist; inhibition, % at 3 µM; 1.5% of 360,000 active; AID 624466;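 active means inhibition above a per-plate cutoff, the mean inhibition of test compounds on that plate plus 3 SD, cut at about 49% in these data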;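 further: 0% = DMSO plus EC80 beta-PEA response and 100% = DMSO alone without agonist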
#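 test system = CHO RD-HGA16 cells bearing hTAAR1 | replication = singlicate | controls = DMSO-only wells and EC80 β-PEA-stimulated wells | reagent = EC80 β-phenethylamine stimulus | read-out basis = percent inhibition of PEA-evoked calcium signal, max/basal emission ratio | schedule = seeding 17-24 h prior, 75-min 37 °C, 30-min RT dye loading | signal = kinetic Fluo-8 calcium fluorescence measurement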
# OX1R antag-1: blocks the human orexin 1 receptor. O43613. inhibition, % at 6.6 µM. 1.8% of 330,000 active. AID 485270. OX1R-expressing cells, FRET antagonist read-out; in the data active means inhibition mostly above about 38%, no sharp cut-off; inactive means mostly below about 40%;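 further: 0% = agonist challenge alone and 100% = reference antagonist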
# Target sequence (O43613 whole entry, looked up): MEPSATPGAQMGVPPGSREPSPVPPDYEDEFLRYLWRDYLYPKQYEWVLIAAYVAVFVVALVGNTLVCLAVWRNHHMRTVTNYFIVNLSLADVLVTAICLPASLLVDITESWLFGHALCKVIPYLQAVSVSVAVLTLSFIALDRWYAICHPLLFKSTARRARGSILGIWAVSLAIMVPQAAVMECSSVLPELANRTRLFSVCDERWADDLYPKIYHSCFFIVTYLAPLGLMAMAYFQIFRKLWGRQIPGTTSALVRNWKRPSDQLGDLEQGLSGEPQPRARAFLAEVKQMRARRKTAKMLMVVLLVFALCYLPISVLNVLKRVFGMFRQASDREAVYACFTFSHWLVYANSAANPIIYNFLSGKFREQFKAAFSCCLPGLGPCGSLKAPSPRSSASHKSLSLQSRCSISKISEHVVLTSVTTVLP
# CHO parental Ca: counter-screen for OX1R antagonists: effect in parental CHO cells. parental CHO-K1, ATP-induced calcium, Fluo-8 fluorescence. inhibition, % at 5.6 µM. 0.63% of 330,000 active. AID 463079;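 active means inhibition above that plate's mean sample inhibition plus 3 SD, cut at about 26% in these data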;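 further: 0% = ATP-challenged DMSO wells and 100% = DMSO wells without ATP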
#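 Material – parental CHO cells · Reagent – ATP stimulus · Compound – single nominal dose of 5.6 µM per compound · Detection – Fluo-8 fluorescence · Read-out basis – percent inhibition of calcium signal · Controls – ATP-challenged DMSO wells low, unchallenged DMSO wells high · Repeats – no replicates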
# OX1R antag-2: human HCRTR1 antagonism. O43613. CHO/OX1R cells, Fluo-8 calcium fluorescence, orexin A. inhibition, % at 5 µM. 0.43% of 330,000 active. AID 434989;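 active means inhibition above its plate's threshold, mean inhibition of all tested compounds on the plate plus 3 SD, cut at about 37% in these data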;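 further: 0% = orexin A challenge wells and 100% = SB-334867-A antagonist wells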
# TAAR1 ag: human TAAR1 agonism; Q96RJ0; CHO RD-HGA16 TAAR1, Fluo-8 calcium fluorescence; vehicle wells 0%, saturating PEA agonist 100%; activation, % at 3 µM; 0.99% of 360,000 active; AID 624467;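 active means activation above the mean activation of all test compounds in the run plus 3 SD, cut at about 38% in these data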
#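 System: CHO-derived RD-HGA16 cells with stable Gα16 and human TAAR1 / Times: 17-24 h plating, Fluo-8 75 min 37 °C, 30 min RT / Technique: calcium-sensitive Fluo-8 signal, excitation 470-495, emission 515-575 nm / Measure: % activation relative to PEA EC100 response / Benchmarks: DMSO and PEA EC100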
# TAAR1 nonsel count: counter-screen for TAAR1 antagonists: nonselective antagonists; 77% of 2,400 active; shares compounds with TAAR1 antagonist; AID 651780; counterscreen cell line, calcium fluorescence, antagonist mode; inhibition, % at 3 µM; in the data active means inhibition above about 22%;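 further: CHO-Ga16 host cells stimulated with ATP at an EC80 level; 0% = agonist EC80 plus vehicle and 100% = vehicle without agonist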
# TAAR1 ant conf: confirmation of human TAAR1 antagonists | shares compounds with TAAR1 antagonist | TAAR1-expressing cells, fluorescence antagonist read-out | inhibition, % at 3 µM | 40% of 2,400 active | AID 651785; in the data active means inhibition above about 49%;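 further: CHO-Ga16 host cells challenged with agonist PEA near its EC80; 0% = agonist at EC80 plus vehicle and 100% = vehicle with no agonist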
# Ga16 ag counter: counter-screen for TAAR1 antagonists: nonselective Ga16 agonists | AID 651953 | 18% of 2,400 active | shares compounds with TAAR1 antagonist | activation, % at 3 µM | Ga16-expressing cells, calcium fluorescence, agonist counterscreen; in the data active means activation above about 12%;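 further: 0% = vehicle wells and 100% = saturating stimulus response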
# TAAR1 ag count: counter-screen for human TAAR1 antagonists: TAAR1 agonists; shares compounds with TAAR1 antagonist; activation, % at 3 µM; hTAAR1 cell line, fluorescence activation, agonist mode; 2% of 2,400 active; in the data active means activation above about 37%;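 further: CHO cells stably expressing TAAR1 with calcium dye readout; 0% = DMSO vehicle and 100% = full agonist response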
# Numbers without * were called inactive; . = not tested or not shown.
SMILES,GPR7 antag,TAAR1 antagonist,OX1R antag-1,CHO parental Ca,OX1R antag-2,TAAR1 ag,TAAR1 nonsel count,TAAR1 ant conf,Ga16 ag counter,TAAR1 ag count
O=C(Nc1cccc(-c2cnc3ccccc3n2)c1)C1CC(=O)N(c2ccccc2)C1 (centres undefined),-10.9,80.2*,9.1,-14.8,-25.4,19.6,45.4*,62.6*,15.6*,17.5
CSc1sccc1/C=C(/C#N)C(=O)c1ccco1,-3.1,50.1*,4.9,-4.5,-29.5,3.5,32.9*,57.0*,7.4,10.2
COc1ccc2c(c1OC)C(=O)N1c3ccccc3C(=O)N(c3ccc(F)cc3)C21 (centres undefined),16.4,82.1*,35.2,-17.4,-23.8,19.3,28.0*,49.4*,8.2,11.3
COc1ccccc1NC(=O)Nc1nc(CC(=O)Nc2ccc(F)cc2)cs1,.,51.9*,22.8,-16.1,-18.8,21.5,21.8*,35.6,9.3,14.3
C=CCn1c(=S)[nH]c2cc(C(=O)Nc3ccc(F)cc3)ccc2c1=O,2.6,62.3*,11.7,13.6,-5.8,18.3,35.2*,38.4,14.8*,17.6
COc1ccc(/C=N/Nc2nc(-c3cccnc3)nc3ccccc23)cc1OC,-5.5,71.8*,23.7,-16.2,-22.2,18.6,29.2*,51.3*,10.4,8.4
O=C(N/N=C\c1c(F)c(F)c(F)c(F)c1F)c1ccc(-c2ccccc2)cc1,-9.2,-3.3,4.8,-6.6,-11.4,1.9,.,.,.,.
O=C1c2ccccc2C(=O)N1CCc1nc(-c2ccc(Cl)cc2)no1,-0.9,63.4*,7.7,-4.5,-10.4,18.6,28.6*,37.3,5.7,2.0
CCCCOCC1CN(CCCC)S(=O)(=O)c2c(Oc3ccc(C(C)C)cc3)cccc2O1 (centres undefined),.,-15.2,.,.,.,5.5,.,.,.,.
Cc1cc(C)c(Cn2cnc(-c3ccc([N+](=O)[O-])cc3)c2)c(C)c1,-8.8,-27.3,15.4,-13.1,23.8,9.2,.,.,.,.
COC(=O)C[C@H]1C[C@H]2c3cc(NC(=O)Nc4ccc(F)cc4)ccc3O[C@H]2[C@@H](CO)O1,.,29.1,.,.,.,6.5,.,.,.,.
O=C(c1ccco1)N1CCN(c2cc(N3CCOCC3)c(F)cc2[N+](=O)[O-])CC1,-1.7,0.4,29.4,3.8,-9.0,0.8,.,.,.,.
N#Cc1c2c(nc(N)c1-c1ccccc1)CCCCC2,-10.1,-1.1,6.2,-13.9,-17.0,0.2,.,.,.,.
Cc1ccc(OCCCCN2CCCCC2)cc1,-9.1,-6.3,.,.,.,0.8,.,.,.,.
CC(C)c1ccc(/C=N/NC(=O)c2ccc(-n3cnnn3)cc2)cc1,.,66.2*,.,.,.,16.4,32.3*,47.9,9.0,7.8
O=C(CSc1ccc([N+](=O)[O-])cc1)NCC1CCCCC1,-6.1,104.7*,25.5,-7.9,-9.6,15.8,8.9,11.2,2.3,2.4
Cc1[nH][nH]c(=O)c1C(c1ccc(-c2ccc(F)cc2)o1)c1c(C)[nH][nH]c1=O,0.1,-9.7,18.5,-7.0,-10.4,1.9,.,.,.,.
Nc1ncnc2c1ncn2[C@@H]1O[C@H](C(=O)N2CCC[C@@H]2C(=O)OCc2ccccc2)[C@@H](O)[C@H]1O,.,-0.7,.,.,.,2.2,.,.,.,.
Nc1ccc(Cn2ccc3c4c(N)nc(N)nc4ccc32)cc1,.,-28.9,.,.,.,2.5,.,.,.,.
O=C1N[C@@H](Cc2ccccc2)COC(=O)[C@@H](Cc2ccc(F)cc2)CC/C=C/C[C@H]1CC(=O)N(CCO)Cc1ccccc1,.,65.8*,13.4,-10.3,20.1,29.9,30.5*,43.7,10.6,14.9
CN(C)c1cccc(CNC(=O)c2ccc3sc([C@@H]4O[C@H](CO)[C@H](O)[C@H](O)[C@H]4O)nc3c2)c1,.,-6.3,.,.,.,2.2,.,.,.,.
COc1ccc(-c2noc(CCC(=O)N3CCN(c4ccccc4C(F)(F)F)CC3)n2)cc1,.,64.8*,10.1,-14.8,-2.0,5.4,28.1*,47.6,10.8,14.9
CCCCNc1c(-c2cccc(-c3cc(C(C)=O)cs3)c2)nc2ccc(C)cn12,.,67.5*,50.0,-14.9,-13.0,14.7,36.0*,54.0*,6.6,4.8
CCOc1ccc(CN(C)C(=O)[C@H](Cc2ccccc2)NC(=O)OCc2ccccc2)cc1OC,2.1,62.0*,18.9,-16.2,-14.8,12.0,30.5*,55.2*,8.5,8.5
COc1ccccc1NC(=O)Nc1nc(CC(=O)N2CCN(c3ccc(F)cc3)CC2)cs1,.,72.3*,13.1,-3.7,-21.7,16.7,45.6*,57.4*,12.9*,11.7
SMILES,GPR7 antag,TAAR1 antagonist,OX1R antag-1,CHO parental Ca,OX1R antag-2,TAAR1 ag,TAAR1 nonsel count,TAAR1 ant conf,Ga16 ag counter,TAAR1 ag count
Cc1cc(Br)cn2c(Cc3ccccc3C(F)(F)F)c(-c3ccc(F)cc3)nc12,.,22.2,.,.,.,4.6,.,.,.,.
COc1cccc(CCNc2ccc(N3C(=O)CC(C)C3=O)cc2[N+](=O)[O-])c1 (centres undefined),8.0,-5.5,30.0,-8.9,-23.9,0.2,.,.,.,.
C/C(=N\NC(=O)c1nnn(-c2nonc2N)c1-c1cccs1)c1ccc(O)cc1,-16.7,-0.6,8.9,-3.8,3.0,34.0,.,.,.,.
CN(C(=S)SCc1ccccc1)C1CCS(=O)(=O)C1 (centres undefined),-3.0,22.6,10.4,-5.4,-7.3,3.8,.,.,.,.
O=C(c1nc2ccccc2s1)N1CCN(c2ccccn2)CC1,12.0,15.8,39.2,-10.0,-19.6,10.6,.,.,.,.
COc1ccc(C)cc1-n1nnnc1SCc1nc2ccccc2s1,3.3,53.8*,42.7,-7.5,-17.3,15.9,26.8*,26.8,5.8,2.6
COc1cc(/C=C/c2nc3ccccc3c(=O)[nH]2)ccc1O,.,-11.5,.,.,.,7.3,.,.,.,.
O=C(CCc1nnc2ccc(N3CCCC3)nn12)Nc1ccc(F)c(F)c1,-0.2,-13.1,8.7,-7.0,-11.3,5.3,.,.,.,.

# From PubChem BioAssay
